RGS4 inh: human RGS4 inhibition. P49798. 0.45% of 310,000 active. B-score at 10 µM. AID 463165. HEK293 M3R/RGS4 inducible, Fluo-4 calcium flux; stronger effect = higher value; triggered by carbachol at its EC20;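 active = B-score, a plate-corrected calcium signal, over three deviations above library mean, with baseline fluorescence within five deviations of library mean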;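 also: RGS4 expression induced by doxycycline in cells with stable M3 receptor; B-score is computed from the integrated fluorescence ratio over baseline after carbachol; higher B-score means a larger calcium signal and so more RGS4 inhibition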
Target sequence (P49798 whole entry, looked up): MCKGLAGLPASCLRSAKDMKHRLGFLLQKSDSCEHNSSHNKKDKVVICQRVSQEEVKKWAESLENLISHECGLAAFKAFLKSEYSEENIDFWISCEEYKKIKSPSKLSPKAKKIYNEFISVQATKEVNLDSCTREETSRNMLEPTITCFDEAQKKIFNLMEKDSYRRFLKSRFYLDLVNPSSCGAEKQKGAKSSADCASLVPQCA
RGS4 pot: RGS4 potentiation or activation. B-score at 10 µM. HEK293 M3R/inducible RGS4, carbachol calcium flux Fluo4; stronger effect = lower value. AID 463111. 0.92% of 310,000 active;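 active = B-score of the integrated calcium signal more than 4 SD below the library mean, with starting fluorescence not abnormally high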;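 also: negative B-score means reduced calcium response which marks RGS4 activation or potentiation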
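Material: M3R-expressing HEK293 line, RGS4 induced by doxycycline | Schedule: Overnight RGS4 induction, 30 min dye load 37 °C, 20 min compound RT | Measured by: Fluo4 fluorescence kinetic imaging of calcium | Read-out: Integrated calcium ratio converted to B score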
MrgX1 antag: blocks BAM8-22 activation of human MrgX1 receptor | MRGX1-HEK293 calcium flux, Fluo-4, BAM8-22 antagonism; stronger effect = lower value | B-score at 10 µM | 1.3% of 310,000 active;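 active = calcium-response B-score plate-corrected more than 3 library SD below zero, starting fluorescence within 5 deviations, no agonist response on first addition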;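 also: peak minus trough fluorescence over baseline after final BAM8-22 challenge near maximal dose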
Target sequence (Q96LB2 whole entry, looked up): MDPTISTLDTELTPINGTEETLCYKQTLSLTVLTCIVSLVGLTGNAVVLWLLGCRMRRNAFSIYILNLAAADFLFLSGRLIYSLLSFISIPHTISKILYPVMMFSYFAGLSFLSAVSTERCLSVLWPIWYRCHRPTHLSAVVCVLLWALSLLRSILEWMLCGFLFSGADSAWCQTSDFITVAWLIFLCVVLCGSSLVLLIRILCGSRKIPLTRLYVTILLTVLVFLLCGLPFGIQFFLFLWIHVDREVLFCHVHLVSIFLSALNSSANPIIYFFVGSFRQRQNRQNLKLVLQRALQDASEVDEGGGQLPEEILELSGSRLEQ
MrgX1 agonist: agonists of human MrgX1 receptor; Q96LB2; MrgX1-HEK293 cells, Fluo-4 calcium fluorescence, agonist mode; stronger effect = higher value; B-score at 10 µM; 0.44% of 310,000 active; AID 588627;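 active = calcium response B-score plate-corrected fluorescence ratio at least 3 library SD, with starting fluorescence B-score inside 5 SD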
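times = overnight plating, then 30 min 37 °C plus 30 min room-temperature dye loading | assay system = stable human MrgX1 HEK293 cell line | input = fifteen thousand cells per well | signal = kinetic calcium dye fluorescence, Fluo-4 NW | dosing = compound delivered in addition one of three | read-out = B-scored fluorescence response ratio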
MrgX1 PAM: allosterically activates human MrgX1 receptor signaling. B-score at 10 µM. AID 588675. 0.63% of 310,000 active. MrgX1-HEK293, Fluo-4 calcium flux, FDSS; stronger effect = higher value. Q96LB2;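 active = plate-corrected calcium response at least 3 library SD above typical, normal starting fluorescence, not activating the receptor alone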;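 also: compound read alongside a low EC10 to EC30 dose of BAM8-22 agonist; peak minus trough fluorescence over baseline measured at the second addition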
RGS4 inh valid: RGS4 inhibitor validation. HEK293 M3R/RGS4, carbachol calcium Fluo-4 fluorescence; carbachol added at its EC20; 0 = buffer wells, 100 = carbachol control. 65% of 1,700 active. shares compounds with RGS4 inh. calcium response, % at 10 µM;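 active = duplicate-averaged calcium response above the buffer-only control mean plus 5 SD of those controls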;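 also: integrated fluorescence ratio F max minus min over baseline F0; higher response in RGS4-induced cells means RGS4 inhibition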
M3R Ca ctr: checks RGS4 inhibitor effects in non-induced HEK293 M3R cells. AID 493000. 20% of 1,900 active. activity (percent), % at 10 µM. shares compounds with RGS4 inh. carbachol calcium Fluo-4; submaximal (EC20) carbachol stimulus; buffer wells 0%, carbachol control wells 100%; call rule not given here;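 also: RGS4 induction absent so cells express M3R without RGS4; higher means more calcium signal and flags a non-specific hit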
M3R basal Ca ctr: second counter-screen for RGS4 inhibitors: non-induced cells without carbachol; HEK293 M3R/RGS4 non-induced, Fluo-4 calcium, no carbachol; normalised: buffer wells 0%, carbachol wells 100%; 22% of 1,900 active; shares compounds with RGS4 inh; AID 493001; calcium response (agonist-mode artifact), % at 10 µM;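 active = duplicate-averaged calcium rise in uninduced cells above buffer wells' mean plus 5 SD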
MrgX1 ag reconf: confirmation of human MrgX1 receptor agonists; shares compounds with MrgX1 agonist; MrgX1-HEK293, Fluo-4 calcium fluorescence, FDSS; activation, % at 10 µM; 78% of 600 active; AID 602412;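 active = calcium signal rise, corrected for plate position, at least 3 library SD high, with starting brightness within 5 such deviations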; also: reference of the scale not given here
MrgX1 allo conf: human MrgX1 positive allosteric modulation, re-confirmation; shares compounds with MrgX1 PAM; MrgX1-HEK293, Fluo-4 calcium fluorescence, FDSS; activation (ratio percentage), % at 10 µM; 13% of 1,200 active; AID 602413;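 active = ratio at least 3 SD above the weak peptide control, stable starting fluorescence, no direct agonism earlier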;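 also: compound followed by low BAM8-22 agonist challenge near EC20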
MrgX1 ant reconf: human MrgX1 receptor antagonism, re-confirmation screen | MrgX1-HEK293, BAM8-22 calcium flux, Fluo-4; stronger effect = lower value | AID 602420 | 19% of 2,300 active | remaining BAM8-22 calcium response % of control (stronger effect = lower value), % at 10 µM | shares compounds with MrgX1 antag;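 active = remaining agonist calcium response no higher than 100% minus 3 SD of agonist-only control wells, with starting fluorescence near control levels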;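 also: agonist BAM8-22 given at a near maximal EC90 to ECmax level; peak minus minimum fluorescence divided by baseline after agonist addition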
HEK293 Ca flux: MrgX1 antagonist counter-screen hit in parental HEK293 cells | shares compounds with MrgX1 antag | Fluo-4 calcium fluorescence, FDSS | fluorescence ratio F(max-min)/F0 at 10 µM | 2% of 4,000 active;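 active = duplicate-averaged calcium fluorescence ratio at least three times the standard deviation of buffer wells, a nonspecific response in parental cells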
HEK293 Ca counter: counter-screen for MrgX1 allosteric activators: effect in parental HEK293 cells | 0.4% of 4,000 active | parental HEK293 calcium flux, Fluo-4 fluorescence ratio; stronger effect = higher value | shares compounds with MrgX1 antag | fluorescence ratio F(max-min)/F0 at 10 µM;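 active = calcium fluorescence ratio, averaged over duplicates, at least 3 SD of the buffer-well ratio, meaning a nonspecific response in receptor-free cells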;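 also: untransfected parental HEK293 lacking MrgX1 used as counterscreen for MrgX1 allosteric activators; fluorescence change taken during the second addition on a kinetic imager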
HEK293 Ca cntr2: activity in parental HEK293 cells lacking MrgX1 receptor | shares compounds with MrgX1 antag | 8.7% of 4,000 active | Fluo-4 calcium fluorescence (FDSS); stronger effect = higher value | fluorescence ratio F(max-min)/F0 at 10 µM | AID 624115;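 active = calcium fluorescence ratio at least three times the spread of buffer wells, meaning a non-specific response in parental cells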
Numbers stand for hits. Sampled rows, rich in hits. Any-hit rate of the full collection: about 3.5%.

`CCCOc1ccc(CSC(=N)N)cc1C(=O)OC` gave RGS4 inh inactive, RGS4 pot inactive, MrgX1 antag inactive, MrgX1 agonist inactive and MrgX1 PAM inactive.
Screening COc1ccc(Cl)cc1/C=C1/C(=O)ON=C1C returned RGS4 inh inactive, RGS4 pot inactive, MrgX1 antag inactive, MrgX1 agonist inactive and MrgX1 PAM inactive.
`CCCN1C2CCCC1CC(NC(=O)c1ccc(Br)cc1)C2` (stereo unspecified) gave RGS4 inh inactive, RGS4 pot inactive, MrgX1 antag inactive, MrgX1 agonist inactive and MrgX1 PAM inactive.
Screening CS(=O)(=O)c1ccc(C(=O)NCCN2C(=O)S/C(=C\c3cccnc3)C2=O)cc1[N+](=O)[O-] returned RGS4 inh 5.7, RGS4 pot inactive, MrgX1 antag inactive, MrgX1 agonist inactive, MrgX1 PAM inactive, RGS4 inh valid 22%, M3R Ca ctr inactive and M3R basal Ca ctr inactive.
Screening CCN(CC(=O)NC(C)C)C(=O)C(CCSC)NC(=O)c1ccccc1OC (stereo unspecified) returned RGS4 inh inactive, RGS4 pot inactive, MrgX1 antag inactive, MrgX1 agonist inactive and MrgX1 PAM inactive.
`CCOC(=O)[C@@H]1[C@H]2COc3ccccc3[C@@H]2N2C(=O)N(c3cccc(C)c3)C(=O)[C@]12C` gave RGS4 inh inactive, RGS4 pot inactive, MrgX1 antag -5.8, MrgX1 agonist inactive, MrgX1 PAM inactive, RGS4 inh valid inactive, M3R Ca ctr inactive, M3R basal Ca ctr inactive, MrgX1 ant reconf inactive, HEK293 Ca flux inactive, HEK293 Ca counter inactive and HEK293 Ca cntr2 inactive.
CCOC(=O)[C@@H]1[C@H]2COc3ccccc3[C@H]2N2C(=O)N(c3ccc(OC)cc3)C(=O)[C@]12C was read as RGS4 inh inactive, RGS4 pot inactive, MrgX1 antag -6.32, MrgX1 agonist inactive, MrgX1 PAM inactive, RGS4 inh valid inactive, M3R Ca ctr inactive, M3R basal Ca ctr inactive, MrgX1 ant reconf inactive, HEK293 Ca flux inactive, HEK293 Ca counter inactive and HEK293 Ca cntr2 inactive.
Screening O=C1/C(=C\c2ccc(O)c(O)c2)SC(=S)N1Cc1ccccc1 returned RGS4 inh 13.9, RGS4 pot inactive, MrgX1 antag -12, MrgX1 agonist inactive, MrgX1 PAM inactive, RGS4 inh valid 15.5%, M3R Ca ctr 36.5%, M3R basal Ca ctr 41.5%, MrgX1 ant reconf inactive, HEK293 Ca flux 0.306, HEK293 Ca counter inactive and HEK293 Ca cntr2 inactive.
`CC1CN(C(=O)c2ccc(COCC(F)(F)F)o2)CC(C)O1` (stereo unspecified) gave RGS4 inh inactive, RGS4 pot inactive, MrgX1 antag inactive, MrgX1 agonist inactive and MrgX1 PAM inactive.
`COc1ccc(CCNC(=O)CSc2nnc(Cc3cccn3C)n2C)cc1OC` gave RGS4 inh inactive, RGS4 pot inactive, MrgX1 antag inactive, MrgX1 agonist inactive and MrgX1 PAM inactive.
Screening Cc1c(-c2nc(N)nc(Nc3ccccc3F)n2)oc2ccccc12 returned RGS4 inh inactive, RGS4 pot inactive, MrgX1 antag inactive, MrgX1 agonist inactive, MrgX1 PAM 16.5, M3R Ca ctr inactive, M3R basal Ca ctr inactive, MrgX1 allo conf 58.5%, HEK293 Ca flux inactive, HEK293 Ca counter inactive and HEK293 Ca cntr2 inactive.
For Cc1ncc(CO)c2c1Oc1nc(-c3ccccc3F)nc(SCC(=O)N(C)c3ccccc3)c1C2 the results were RGS4 inh inactive, RGS4 pot inactive, MrgX1 antag inactive, MrgX1 agonist inactive and MrgX1 PAM inactive.
Cc1ccc(NNC(=O)c2ccno2)c(C)c1 was read as RGS4 inh inactive, RGS4 pot inactive, MrgX1 antag inactive, MrgX1 agonist inactive and MrgX1 PAM inactive.
For COc1ccc(CCNCC(O)Cn2c3ccccc3c3ccccc32)cc1OC (stereo unspecified) the results were RGS4 inh 17, RGS4 pot inactive, MrgX1 antag inactive, MrgX1 agonist inactive, MrgX1 PAM inactive, RGS4 inh valid 62%, M3R Ca ctr inactive and M3R basal Ca ctr 14%.
CCn1c(=O)c(C(=O)NNC(=O)c2ccccc2Cl)c(O)c2ccccc21 was read as RGS4 inh inactive, RGS4 pot inactive, MrgX1 antag inactive, MrgX1 agonist 105, MrgX1 PAM inactive, MrgX1 ag reconf 322%, HEK293 Ca flux inactive, HEK293 Ca counter inactive and HEK293 Ca cntr2 78.
`O=C(N/N=C/c1ccc(-c2cccc([N+](=O)[O-])c2)o1)[C@H]1C[C@@H]1c1ccccc1` gave RGS4 inh 5.7, RGS4 pot inactive, MrgX1 antag inactive, MrgX1 agonist inactive, MrgX1 PAM inactive, RGS4 inh valid inactive, M3R Ca ctr inactive and M3R basal Ca ctr inactive.
COc1ccc(C(=O)NNC(=S)NC(=O)c2cccs2)cc1 was read as RGS4 inh inactive, RGS4 pot inactive, MrgX1 antag inactive, MrgX1 agonist 122, MrgX1 PAM inactive, MrgX1 ag reconf 339%, HEK293 Ca flux inactive, HEK293 Ca counter inactive and HEK293 Ca cntr2 94.
